From PubChem BioAssay
The entries come from a sample that favours hits as a whole.
A1 apoptosis 2 = A1 inhibition read as caspase activation; MEF A1-2A-BIM cells, caspase-Glo luminescence, 3 h; percent of clofoctol response, DMSO zero; caspase activation, % (test concentration not listed); 24,000 tested, under 10 active; AID 2465; in the data active = caspase activation above about 5.9%; inconclusive = no clear call, values can overlap the other calls; inactive = below about 2.2%
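Test system – A1-2A-BIM-expressing MEF cells · Input – 2500 cells/well · Medium – RPMI-1640 growth medium with 10% FBS · Compound dosing – 50 nL pinned compound · Timing – 3 h compound exposure at 37 °C · Technique – Caspase-Glo luminescence (DEVD substrate) · Evaluation – Caspase-3/7 activity from luminescence increase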
T cruzi intra = blocks T. cruzi growth inside host cells | intracellular Trypanosoma cruzi in host cells, plate reader | 4.9% of 22,000 active | activity score (inhibition), % at 5.01 µM; in the data active = activity score above about 55%; inconclusive = no clear call, values can overlap the other calls;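 also: parasites and compound incubated about four days before reading; 0% = median of neutral control wells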
INS-1E rescue = preserves ATP levels in cytokine-treated INS-1E cells | INS-1E cytokine-induced death, ATP luminescence, 48 h; normalised: neutral wells 0, positive control 100 | protection from cytokine-induced ATP loss, % at 10 µM | 0.1% of 20,000 active;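 active = mean replicate protection from cytokine-induced ATP loss at least 50% and at least 75% of replicates each reaching 50%; inconclusive = meets only one of the two criteria, mean or replicate share; inactive = fails both the mean and replicate share criteria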
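Material: INS-1E rat cells; Quantity: 8000 cells/well; Buffer or medium: phenol-red-free RPMI with 5% fetal bovine serum; Probe or stimulus: cytokine cocktail of IFN-γ, TNF-α and IL-1β; Compound dosing: single test concentration per compound, delivered by pin transfer; Incubation: 48 h co-treatment, 10 min post-lysis read; Signal: CellTiter-Glo luminescence.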
The depositor's hits bear a star.

Results for C[C@H](CO)N1C[C@H](C)[C@H](CN(C)Cc2ccc(C(F)(F)F)cc2)Oc2ccc(NC(=O)c3ccncc3)cc2CC1=O ?
A1 apoptosis 2: 0; T cruzi intra: 38; INS-1E rescue: -8

What do the screens show for `C[C@H](CO)N1C[C@H](C)[C@H](CN(C)S(=O)(=O)c2ccc(F)cc2)Oc2ncc(-c3cc4ccccc4o3)cc2C1=O`?
T cruzi intra: 52

Results for COc1cccc(-c2cnc3c(c2)C(=O)N([C@H](C)CO)C[C@H](C)[C@H](CN(C)C)O3)c1 ?
A1 apoptosis 2: 1; T cruzi intra: 76*

What do the screens show for `C[C@@H]1CN([C@@H](C)CO)C(=O)c2cccc(NC(=O)Nc3ccc(C(F)(F)F)cc3)c2O[C@H]1CN(C)Cc1ccc(C(=O)Nc2ccccc2N)cc1`?
A1 apoptosis 2: 0; T cruzi intra: inconclusive; INS-1E rescue: -26

What do the screens show for `O=C(N/N=C/c1cn(Cc2ccccc2)c2ccccc12)c1ccccn1`?
A1 apoptosis 2: -3; T cruzi intra: -12; INS-1E rescue: -5

How did C[C@H]1CN([C@@H](C)CO)C(=O)Cc2cc(NC(=O)NC3CCCCC3)ccc2O[C@H]1CN(C)Cc1ccc(C(=O)Nc2ccccc2N)cc1 do in these assays?
A1 apoptosis 2: -2; T cruzi intra: 67*; INS-1E rescue: 3

Results for O=C(NO)c1ccc(C(=O)N/N=C/c2ccccc2OCCO)cc1 ?
A1 apoptosis 2: 1; T cruzi intra: -7; INS-1E rescue: 8

How did C[C@@H]1CN([C@H](C)CO)C(=O)c2cccc(NC(=O)c3ccc(-c4nccs4)cc3)c2O[C@H]1CN(C)Cc1ccc2c(c1)OCO2 do in these assays?
T cruzi intra: 45; INS-1E rescue: -4

Results for C[C@@H]1CCCCO[C@@H](CN(C)Cc2ccc(Cl)c(Cl)c2)[C@@H](C)CN([C@H](C)CO)C(=O)c2cc(NS(=O)(=O)c3cccs3)ccc2O1 ?
A1 apoptosis 2: -1; T cruzi intra: 68*; INS-1E rescue: -53

Results for C[C@@H]1CN([C@H](C)CO)C(=O)Cc2cc(NC(=O)Nc3ccccc3)ccc2O[C@@H]1CN(C)Cc1ccc(Cl)c(Cl)c1 ?
T cruzi intra: 41; INS-1E rescue: -26

How did C[C@H](CO)N1C[C@H](C)[C@H](CN(C)S(=O)(=O)c2cccs2)Oc2ccc(NC(=O)Nc3ccc(C(F)(F)F)cc3)cc2CC1=O do in these assays?
A1 apoptosis 2: -1; T cruzi intra: 41; INS-1E rescue: -22

What do the screens show for `C[C@@H]1CN([C@H](C)CO)C(=O)Cc2cc(NC(=O)Nc3ccccc3)ccc2O[C@@H]1CN(C)Cc1ccc(C(=O)Nc2ccccc2N)cc1`?
A1 apoptosis 2: -1; T cruzi intra: 64*; INS-1E rescue: 0

Results for C[C@@H]1C=C(C(=O)Nc2ccccc2)O[C@H](OCCCCO)C1 ?
A1 apoptosis 2: 0

Results for Cc1noc(C)c1S(=O)(=O)Nc1ccc2c(c1)C(=O)N([C@@H](C)CO)C[C@H](C)[C@@H](CN(C)Cc1ccc(C(F)(F)F)cc1)O2 ?
T cruzi intra: 65*; INS-1E rescue: -8

Results for Cc1noc(C)c1S(=O)(=O)Nc1cccc2c1O[C@@H](CN(C)S(=O)(=O)c1ccccc1)[C@@H](C)CN([C@H](C)CO)C2=O ?
A1 apoptosis 2: -1; T cruzi intra: -19; INS-1E rescue: 10

How did O=C(CCCCC(=O)N/N=C/c1c(F)c(F)c(F)c(F)c1F)NO do in these assays?
A1 apoptosis 2: 0; T cruzi intra: 17; INS-1E rescue: 0

Results for C[C@H]1CN([C@@H](C)CO)C(=O)c2cc(NC(=O)Nc3ccc4c(c3)OCO4)ccc2O[C@@H]1CN(C)Cc1ccc2c(c1)OCO2 ?
A1 apoptosis 2: 1; T cruzi intra: -2; INS-1E rescue: -4

How did Cc1noc(C)c1S(=O)(=O)Nc1ccc2c(c1)C(=O)N([C@H](C)CO)C[C@H](C)[C@@H](CN(C)Cc1ccc(C(=O)Nc3ccccc3N)cc1)O2 do in these assays?
A1 apoptosis 2: 1; T cruzi intra: 68*; INS-1E rescue: -14

Results for O=C(CCCCCCC(=O)Nc1ccccc1O)N/N=C/[C@@H](O)[C@H](O)[C@H](O)CO ?
A1 apoptosis 2: 1; T cruzi intra: -1; INS-1E rescue: -3

How did C[C@H]1CN([C@@H](C)CO)C(=O)Cc2cc(NS(=O)(=O)c3ccc(F)cc3)ccc2O[C@H]1CN(C)Cc1ccc(C(=O)Nc2ccccc2N)cc1 do in these assays?
T cruzi intra: 71*; INS-1E rescue: 33

Results for C[C@H](CO)N1C[C@H](C)[C@H](CN(C)Cc2ccc(Cl)c(Cl)c2)Oc2c(NC(=O)Nc3ccc(C(F)(F)F)cc3)cccc2C1=O ?
A1 apoptosis 2: 0; T cruzi intra: 63*; INS-1E rescue: -43

How did C[C@H]1CN([C@@H](C)CO)C(=O)Cc2cc(NC(=O)Cc3cn(C)c4ccccc34)ccc2O[C@@H]1CN(C)Cc1ccc(Oc2ccccc2)cc1 do in these assays?
T cruzi intra: 51; INS-1E rescue: -15

How did C[C@H](CO)N1C[C@H](C)[C@@H](CN(C)Cc2ccc(C(F)(F)F)cc2)Oc2ccc(NC(=O)Cc3cn(C)c4ccccc34)cc2CC1=O do in these assays?
A1 apoptosis 2: 0

What do the screens show for `COC(=O)[C@]1(Cc2ccccc2CN=[N+]=[N-])N=C(c2ccc(OCCCO)cc2)O[C@@H]1c1ccccc1N=[N+]=[N-]`?
A1 apoptosis 2: 0

Results for C[C@@H]1CCCCO[C@@H](CN(C)S(=O)(=O)c2ccccc2)[C@H](C)CN([C@@H](C)CO)C(=O)c2cc(NC(=O)C3CCCCC3)ccc2O1 ?
A1 apoptosis 2: 0

Results for O=C(NO)c1cccc(C(=O)N/N=C/c2ccc(Oc3ccccc3)cc2)c1 ?
A1 apoptosis 2: -3; T cruzi intra: -10; INS-1E rescue: -4

Results for Cc1noc(C)c1S(=O)(=O)Nc1ccc2c(c1)C(=O)N([C@H](C)CO)C[C@@H](C)[C@@H](CN(C)Cc1ccc(C(=O)Nc3ccccc3N)cc1)O2 ?
A1 apoptosis 2: 0; T cruzi intra: 65*; INS-1E rescue: -9

What do the screens show for `C[C@H]1CN([C@@H](C)CO)C(=O)Cc2cc(NC(=O)CCC(F)(F)F)ccc2O[C@@H]1CN(C)Cc1ccc(Oc2ccccc2)cc1`?
A1 apoptosis 2: -1; T cruzi intra: 59*; INS-1E rescue: -11

How did C[C@@H]1CN([C@@H](C)CO)C(=O)c2cc(NC(=O)Nc3cccc4ccccc34)ccc2O[C@H]1CN(C)Cc1ccccc1 do in these assays?
T cruzi intra: inconclusive; INS-1E rescue: -15

How did COc1ccc(S(=O)(=O)N(C)C[C@H]2Oc3ccc(NC(=O)Nc4ccc(C(F)(F)F)cc4)cc3CC(=O)N([C@H](C)CO)C[C@H]2C)cc1 do in these assays?
A1 apoptosis 2: 0; T cruzi intra: 65*; INS-1E rescue: 3

What do the screens show for `O=C(NO)c1ccc(C(=O)N/N=C/c2cccnc2)cc1`?
T cruzi intra: 2; INS-1E rescue: -10

Results for O=C(CCCCCC(=O)N/N=C/c1ccc2ccccc2n1)NO ?
A1 apoptosis 2: -2

How did C[C@@H]1CN([C@H](C)CO)C(=O)c2cccc(NS(=O)(=O)c3ccc(F)cc3)c2O[C@@H]1CN(C)C(=O)NC1CCCCC1 do in these assays?
A1 apoptosis 2: 0; T cruzi intra: 16; INS-1E rescue: 9

How did COc1cc(/C=N/NC(=O)c2ccccc2O)c(Br)cc1O do in these assays?
A1 apoptosis 2: -6; T cruzi intra: 2; INS-1E rescue: -73

How did COc1ccc([Si](C)(C)[C@@H]2[C@@H](CCO)O[C@]3(C(=O)N(C)c4c(Br)cc(C)cc43)[C@H]2C)cc1 do in these assays?
A1 apoptosis 2: 44*
